In ChEMBL document CHEMBL1134386, “Cardioselective K(ATP) channel blockers derived from a new series of m-anisamidoethylbenzenesulfonylthioureas” (J Med Chem, 2001):

What was measured:
Format in all cases: functional, cell-based
[1] = target: T1, Sulfonylurea receptor 1, Kir6.2 (Homo sapiens) (UniProt Q14654+Q09428); assay: Antiarrhythmic effect in hSUR1/hKir6.2 (pancreatic KATP channel) transfected in CHO cells at a dose of 0.1 uM; conditions: at 0.1 µM
Procedure, shortened: (§1)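 CHO cells stably expressing SUR1/Kir6.2, seeded the day before and washed three times in PBS. Loaded with voltage dye DiBAC4(3), added as a 10 µM solution, with diazoxide, added as a 400 µM solution, both in PBS; 30 min at 37 °C. Compound added after 4 min of baseline. Fluorescence read with 488 nm excitation every 20 s for 20 min. Mean of at least four experiments.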

[2] = target: T1, Sulfonylurea receptor 1, Kir6.2 (Homo sapiens); assay: Antiarrhythmic effect in hSUR1/hKir6.2 (pancreatic KATP channel) transfected in CHO cells at a dose of 1 uM; conditions: at 1 µM; procedure, shortened: as §1
[3] = target: T1, Sulfonylurea receptor 1, Kir6.2 (Homo sapiens); assay: Antiarrhythmic effect in hSUR1/hKir6.2 (pancreatic KATP channel) transfected in CHO cells at a dose of 10 uM; conditions: at 10 µM; procedure, shortened: as §1

| SMILES | inhibition [1] | inhibition [2] | inhibition [3] |
| --- | --- | --- | --- |
| C=CCOc1ccc(CCNC(=O)c2cc(Cl)ccc2OC)cc1S(=O)(=O)/N=C(\S)NC | 1.7% | 31.8% | 94% |
| CNC(=S)NS(=O)(=O)c1cc(CCNC(=O)c2cc(Cl)ccc2OC)ccc1OC | 5% | 24.3% | 83.8% |
| COc1ccc(Cl)cc1C(=O)NCCc1ccc(OC)c(S(=O)(=O)/N=C(\S)NC2CCCCC2)c1 | 20.5% | 87.6% | 122% |
| CN/C(S)=N/S(=O)(=O)c1cc(CCNC(=O)c2cc(Cl)ccc2OC)ccc1C | 1.9% | 21% | 74.8% |
| CNC(=O)NS(=O)(=O)c1cc2c(cc1OC)OCCC2CNC(=O)c1cc(Cl)ccc1OC (single isomer, unassigned; (-)) | 2.5% | 14.2% | 105% |
| CNC(=O)NS(=O)(=O)c1cc2c(cc1OC)OCCC2CNC(=O)c1cc(Cl)ccc1OC (single isomer, unassigned; (+)) | 2% | 1% | 0.3% |
| CN/C(S)=N/S(=O)(=O)c1cc(CCNC(=O)c2cc(Cl)ccc2OC)ccc1Br | 3.3% | 2.2% | 67.7% |
| CN/C(S)=N/S(=O)(=O)c1cc(CCNC(=O)c2cc(Cl)ccc2OC)ccc1I | 1.7% | 19.2% | 89.2% |
| CN/C(S)=N/S(=O)(=O)c1cc(CCNC(=O)c2cc(Cl)ccc2OC)ccc1SC | -2.1% | 15.2% | 81.4% |
| CN/C(S)=N/S(=O)(=O)c1cc2c(cc1OC)OCCC2CNC(=O)c1cc(Cl)ccc1OC (single isomer, unassigned; (-)) | 6.8% | 63% | 75.7% |
| CNC(=O)NS(=O)(=O)c1ccc(CCNC(=O)c2cc(Cl)ccc2OC)cc1 | -0.7% | 62.8% | 86.3% |
| CN/C(S)=N/S(=O)(=O)c1cc(CCNC(=O)c2cc(Cl)ccc2OC)ccc1-c1ccco1 | -2.6% | 16% | 82.7% |
| CNC(=O)NS(=O)(=O)c1cc(CCNC(=O)c2cc(Cl)ccc2OC)ccc1OC | -2.8% | -1.3% | 43.9% |
| CN/C(S)=N/S(=O)(=O)c1cc(CCNC(=O)c2cc(Cl)ccc2OC)ccc1OCCOCCOC | 1% | 45.5% | 96.4% |
| CN/C(S)=N/S(=O)(=O)c1cc(CCNC(=O)c2cc(Cl)ccc2OC)ccc1OC(C)C | -4.7% | 27.4% | 81.1% |
| CCOc1ccc(CCNC(=O)c2cc(Cl)ccc2OC)cc1S(=O)(=O)/N=C(\S)NC | -2.7% | 16.3% | 75.4% |
| CN/C(S)=N/S(=O)(=O)c1cc(CCNC(=O)c2cc(Cl)ccc2OC)ccc1OC(F)(F)F | 0.8% | 6% | 64.9% |
| CN/C(S)=N/S(=O)(=O)c1cc(CCNC(=O)c2cc(Cl)ccc2OC)ccc1F | -3.9% | -1.3% | 18.1% |
| CN/C(S)=N/S(=O)(=O)c1cc(CCNC(=O)c2cc(Cl)ccc2OC)c(OC)cc1OC | -1% | 0.7% | 30.5% |
| CN/C(S)=N/S(=O)(=O)c1cc2c(cc1OC)OCCC2CNC(=O)c1cc(Cl)ccc1OC (single isomer, unassigned; (+)) | -3.9% | 3.6% | 70.7% |
| CN/C(S)=N/S(=O)(=O)c1cc(CCNC(=O)c2cc(Cl)ccc2OC)ccc1[S+](C)[O-] (stereo not drawn) | 1.9% | 2.4% | 17.6% |
